Assay results as given in ChEMBL document CHEMBL2203008, “Photoaffinity labeling of Ras converting enzyme using peptide substrates that incorporate benzoylphenylalanine (Bpa) residues: improved labeling and structural implications” (Bioorg Med Chem, 2011).
One block for each molecule: values may come before it. The source made the active and inactive calls. The calls are words filed in the database; no cut-off is given here. Starred links: 1 amine or outer side, 2 acyl side, 3 side chain; linkers in the order of their positions; H or OH if unused. Non-standard residues stand in square brackets, D forms with d. Residues, ends and D or L forms follow the SMILES beside them. *: point of attachment. X5 = O=C1N[C@H]2[C@H](CS[C@H]2CCCCC(=O)OCCOCCOCCN([C@@H](Cc2ccc(C(=O)c3ccccc3)cc2)C(=O)[*:2])[*:1])N1; X1 = NCCCC[C@@H](C(=O)[*:2])N(CCOCCOCCOC(=O)CCCC[C@@H]1SC[C@@H]2NC(=O)N[C@@H]21)[*:1]; Lys(Dde) = CC(NCCCC[C@H](N)C(=O)O)=C1C(=O)CC(C)(C)CC1=O; X4 = O=C1N[C@H]2[C@H](CS[C@H]2CCCCC(=O)OCCOCCOCCOCN*)N1; X2 = C/C(=C\C*)CC/C=C(\C)COCc1cccc(C(=O)c2ccccc2)c1; Bpa = N[C@@H](Cc1ccc(C(=O)c2ccccc2)cc1)C(=O)O; Dnp = O=[N+]([O-])c1ccc(*)c([N+](=O)[O-])c1; X3 = C/C(=C\C*)COCc1cccc(C(=O)c2ccccc2)c1; Farnesyl = CC(C)=CCC/C(C)=C/CC/C(C)=C/C*; Suc = O=C(CCC(=O)[*:2])[*:1]; 2Abz = Nc1ccccc1C(=O)O

What was measured:
[1] = tested on: Saccharomyces cerevisiae; assay: Binding affinity to Rce1p in yeast membrane at 15 uM measured 20 mins post irradiation by pull-down-Western blot analysis; assay type: cell membranes
How it was run: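 Biotinylated probes at 15 μM were mixed with membranes (0.25 μg/μL) from the RCE1-HA rce1Δ ste24Δ yeast strain in 100 mM Hepes, 5 mM MgCl2, pH 7.5. Samples were irradiated at 2537 Å for 20 min at 4 °C. Protein was precipitated and pulled down on streptavidin for 4 h at 4 °C, then separated by 12% SDS-PAGE. Detection was by anti-HA Western blot with ECL, followed by densitometry.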

[2] = tested on: Saccharomyces cerevisiae; assay: Activity of Rce1p in yeast membrane assessed as release of -K(Dnp)IM tripeptide measured per mg protein by fluorescence-based proteolytic assay; assay type: cell membranes
How it was run: (§1)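 Enzyme was carbonate-washed membranes from S. cerevisiae overexpressing HA-tagged yeast Rce1p as the sole CAAX protease. Membranes were preincubated 10 min at 30 °C, then added to the Abz/Dnp fluorogenic farnesyl peptide: 10 concentrations, 0–45 or 0–50 μM final, 0.25 mg/mL membrane protein, Hepes/MgCl2 pH 7.5. Fluorescence (340/420 nm) was read every 30–60 s for 1 h at 30 °C. RFU were converted to product using a trypsin standard curve to give KM and Vmax. Runs were done in two or five replicates.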

[3] = tested on: Saccharomyces cerevisiae; assay: Ratio of Vmax to Km for Rce1p in yeast membrane assessed as release of -K(Dnp)IM tripeptide measured per mg protein by fluorescence-based proteolytic assay; assay type: cell membranes; how it was run: as §1
[4] = tested on: Saccharomyces cerevisiae; assay: Binding affinity to rce1/ste24-deficient yeast cell membrane at 15 uM measured 30 mins post irradiation by Western blot analysis
How it was run: (§2)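 Probe at 15 μM was irradiated at 2537 Å for 30 min at 4 °C in Hepes/MgCl2 pH 7.5, or left unirradiated. Membranes (0.25 μg/μL) came from RCE1-HA or Rce1p-lacking (rce1Δ ste24Δ) yeast strains. This was followed by streptavidin pull-down, SDS-PAGE and anti-HA Western blot with ECL detection.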

[5] = tested on: Saccharomyces cerevisiae; assay: Competitive binding affinity to Rce1p active site in yeast membrane at 15 uM measured 30 mins post irradiation by Western blot analysis in presence of 50 uM Abz-KSKTKC(Fr)K(Dnp)IM; assay type: cell membranes
How it was run: (§3)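 RCE1-HA membranes (0.25 μg/μL) were irradiated at 2537 Å with 15 μM probe for 30 min at 4 °C. The non-photoreactive farnesylated substrate was present at 50 or 100 μM, in Hepes/MgCl2 pH 7.5. Samples were taken through streptavidin pull-down, SDS-PAGE, anti-HA Western blot with ECL, and densitometry across four replicate experiments.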

[6] = tested on: Saccharomyces cerevisiae; assay: Binding affinity to Rce1p in yeast membrane at 15 uM measured 30 mins post irradiation by time-course experiment; assay type: cell membranes
How it was run: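 Time course: RCE1-HA membranes (0.25 μg/μL) were irradiated at 2537 Å and 4 °C with 15 μM probe for 10–60 min, in 100 mM Hepes, 5 mM MgCl2, pH 7.5. Labelled protein was taken through streptavidin pull-down, SDS-PAGE and anti-HA Western blotting.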

[7] = tested on: Saccharomyces cerevisiae; assay: Competitive binding affinity to Rce1p active site in yeast membrane at 15 uM measured 30 mins post irradiation by Western blot analysis in presence of 100 uM Abz-KSKTKC(Fr)K(Dnp)IM; assay type: cell membranes; how it was run: as §3
[8] = tested on: Saccharomyces cerevisiae; assay: Binding affinity to Rce1p in yeast membrane at 15 uM after 30 mins by Western blot analysis; assay type: cell membranes; how it was run: as §2
[9] = tested on: Saccharomyces cerevisiae; assay: Binding affinity to Rce1p in yeast membrane at 15 uM measured 30 mins post irradiation by Western blot analysis; assay type: cell membranes; how it was run: as §2
[10] = tested on: Saccharomyces cerevisiae; assay: Activity of Rce1p in yeast membrane assessed as formation of Biotin-PEG3-KSK-Bpa-KC(Fr) at 20 uM after 4 hrs by RP-HPLC analysis; assay type: cell membranes
How it was run: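 Probe diluted to 20 or 40 μM in 100 mM Hepes, 5 mM MgCl2, pH 7.5. Carbonate-washed yeast membranes containing Rce1p were added to 0.25 mg/mL total protein and incubated at 35 °C for about 4 h. Material was cleaned up on C18 reversed-phase cartridges and analysed by C18 RP-HPLC with diode-array detection at 220 and 349 nm. Product identity was checked by ESI-MS/MS.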

[11] = tested on: Saccharomyces cerevisiae; assay: Binding affinity to rce1/ste24-deficient yeast cell membrane at 15 uM after 30 mins by Western blot analysis; how it was run: as §2

Compound: CC[C@H](C)[C@H](NC(=O)[C@@H](NC(=O)[C@H](CSC/C=C(\C)CC/C=C(\C)CCC=C(C)C)NC(=O)[C@H](CCCCN)NC(=O)[C@@H](NC(=O)[C@H](CCCCN)NC(=O)[C@H](CO)NC(=O)[C@H](Cc1ccc(C(=O)c2ccccc2)cc1)NCCOCCOCCOC(=O)CCCC[C@@H]1SC[C@@H]2NC(=O)N[C@@H]21)[C@@H](C)O)C(C)C)C(=O)N[C@@H](CCSC)C(=O)O (H-[X5]SKTKC(Farnesyl)VIM-OH)
Activity [1]: Active

Compound: CC[C@H](C)[C@H](NC(=O)[C@@H](NC(=O)[C@H](CSC/C=C(\C)CC/C=C(\C)CCC=C(C)C)NC(=O)[C@H](CCCCN)NC(=O)[C@@H](NC(=O)[C@H](CCCCN)NC(=O)[C@H](Cc1ccc(C(=O)c2ccccc2)cc1)NC(=O)[C@H](CCCCN)NCCOCCOCCOC(=O)CCCC[C@@H]1SC[C@@H]2NC(=O)N[C@@H]21)[C@@H](C)O)C(C)C)C(=O)N[C@@H](CCSC)C(=O)O (H-[X1][Bpa]KTKC(Farnesyl)VIM-OH)
Activity [1]: Active

Compound: CC[C@H](C)[C@H](NC(=O)[C@H](CCCCNc1ccc([N+](=O)[O-])cc1[N+](=O)[O-])NC(=O)[C@H](CSC/C=C(\C)COCc1cccc(C(=O)c2ccccc2)c1)NC(=O)[C@H](CCCCN)NC(=O)[C@@H](NC(=O)[C@H](CCCCN)NC(=O)[C@H](CO)NC(=O)[C@H](CCCCN)NC(=O)[C@H](CCCCNC(C)=C1C(=O)CC(C)(C)CC1=O)NC(=O)CCC(=O)NCOCCOCCOCCOC(=O)CCCC[C@@H]1SC[C@@H]2NC(=O)N[C@@H]21)[C@@H](C)O)C(=O)N[C@@H](CCSC)C(=O)O ({X4-Suc}-[Lys(Dde)]KSKTKC(X3)K(Dnp)IM-OH)
Activity [1]: Active

Compound: CC[C@H](C)[C@H](NC(=O)[C@@H](NC(=O)[C@H](CSC/C=C(\C)CC/C=C(\C)CCC=C(C)C)NC(=O)[C@H](CCCCN)NC(=O)[C@@H](NC(=O)[C@H](Cc1ccc(C(=O)c2ccccc2)cc1)NC(=O)[C@H](CO)NC(=O)[C@H](CCCCN)NCCOCCOCCOC(=O)CCCC[C@@H]1SC[C@@H]2NC(=O)N[C@@H]21)[C@@H](C)O)C(C)C)C(=O)N[C@@H](CCSC)C(=O)O (H-[X1]S[Bpa]TKC(Farnesyl)VIM-OH)
Activity [1]: Active

Compound: CC[C@H](C)[C@H](NC(=O)[C@H](CCCCNc1ccc([N+](=O)[O-])cc1[N+](=O)[O-])NC(=O)[C@H](CSC/C=C(\C)CC/C=C(\C)COCc1cccc(C(=O)c2ccccc2)c1)NC(=O)[C@H](CCCCN)NC(=O)[C@@H](NC(=O)[C@H](CCCCN)NC(=O)[C@H](CO)NC(=O)[C@H](CCCCN)NC(=O)[C@H](CCCCNC(C)=C1C(=O)CC(C)(C)CC1=O)NC(=O)CCC(=O)NCOCCOCCOCCOC(=O)CCCC[C@@H]1SC[C@@H]2NC(=O)N[C@@H]21)[C@@H](C)O)C(=O)N[C@@H](CCSC)C(=O)O ({X4-Suc}-[Lys(Dde)]KSKTKC(X2)K(Dnp)IM-OH)
Activity [1]: Active

Other lines, results leading:

Km [2]: 6.4 µM | Vmax [2]: 5.6 nmol/min/mg | Vmax/Km [3]: 8.6 ×10⁻⁴ L/min
Compound: CC[C@H](C)[C@H](NC(=O)[C@H](CCCCNc1ccc([N+](=O)[O-])cc1[N+](=O)[O-])NC(=O)[C@H](CSC/C=C(\C)CC/C=C(\C)CCC=C(C)C)NC(=O)[C@H](CCCCN)NC(=O)[C@@H](NC(=O)[C@H](CCCCN)NC(=O)[C@H](CO)NC(=O)[C@H](CCCCN)NC(=O)c1ccccc1N)[C@@H](C)O)C(=O)N[C@@H](CCSC)C(=O)O (H-[2Abz]KSKTKC(Farnesyl)K(Dnp)IM-OH)

Activity [4]: inactive | Activity [5]: 84% | Activity [1]: Active | Activity [6]: Active | Activity [7]: 7% | Activity [8]: inactive | Activity [9]: Active | Activity [10]: Active | Activity [11]: inactive
Compound: CC[C@H](C)[C@H](NC(=O)[C@@H](NC(=O)[C@H](CSC/C=C(\C)CC/C=C(\C)CCC=C(C)C)NC(=O)[C@H](CCCCN)NC(=O)[C@H](Cc1ccc(C(=O)c2ccccc2)cc1)NC(=O)[C@H](CCCCN)NC(=O)[C@H](CO)NC(=O)[C@H](CCCCN)NCCOCCOCCOC(=O)CCCC[C@@H]1SC[C@@H]2NC(=O)N[C@@H]21)C(C)C)C(=O)N[C@@H](CCSC)C(=O)O (H-[X1]SK[Bpa]KC(Farnesyl)VIM-OH)

Km [2]: 1.9 µM | Vmax [2]: 0.093 nmol/min/mg | Vmax/Km [3]: 4.8 ×10⁻⁵ L/min
Compound: CC[C@H](C)[C@H](NC(=O)[C@H](CCCCNc1ccc([N+](=O)[O-])cc1[N+](=O)[O-])NC(=O)[C@H](CSC/C=C(\C)COCc1cccc(C(=O)c2ccccc2)c1)NC(=O)[C@H](CCCCN)NC(=O)[C@@H](NC(=O)[C@H](CCCCN)NC(=O)[C@H](CO)NC(=O)[C@H](CCCCN)NC(=O)c1ccccc1N)[C@@H](C)O)C(=O)N[C@@H](CCSC)C(=O)O (H-[2Abz]KSKTKC(X3)K(Dnp)IM-OH)
